According to the EternaBench riboswitch data:

System: MS2 coat protein
Test: apparent Kd, MS2 coat protein; higher = weaker binding; RNA-MaP array; FMN 200 µM where present
How it was run: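 Stalled E. coli RNA polymerase produced the designs on Illumina sequencing-chip clusters. SNAP-549-labelled MS2 coat protein was added from 0.7 or 1.5 nM, doubling to 3 µM, without and then with constant ligand, in 100 mM Tris-HCl pH 7.5, 80 mM KCl, 4 mM MgCl2, BSA, DTT, yeast tRNA and Tween-20. The apparent Kd is the median of filtered per-cluster fits of green signal normalised to red-channel RNA signal and control-cluster median Fmax.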

[1] = designed as: OFF switch for flavin mononucleotide, no ligand
[2] = ligand present: flavin mononucleotide, designed as: OFF switch for flavin mononucleotide
[3] = designed as: ON switch for flavin mononucleotide, no ligand
[4] = ligand present: flavin mononucleotide, designed as: ON switch for flavin mononucleotide

Sequence | apparent Kd [1] | apparent Kd [2] | apparent Kd [3] | apparent Kd [4]
GUUUCACAUGAGGAUCACCCAUGUGAGGAUAUGGACUUAUUGGCAAUAGUCGAUGGGUUCAGAAGGCGCGUGAU | 67.9 nM | 71.2 nM | – | –
GUAGCAUACCGAGGAUAUUCAGAUAAUAAAUAAACAUGAGGAUCACCCAUGUGGCGAAAGCCUAGGGAGAAGGCGGAAUGCUAC | – | – | 77 nM | 20.6 nM
AGACUGAAGCAAGGAUAUUGUAAGGUUAAUGUACAAGAAGGUGCUGUUUAUGUCUCUUAACAUGAGGAUCACCCAUGUUUUGGU | – | – | 23.9 nM | 19.9 nM
AAAAAGGCAGGAUAUACGAGUCAAAGAAAAGACAAAAAGGGACAUGAGGAUCACCCAUGUAGAAGGGCCAAAAA | 36.9 nM | 227 nM | – | –
UCCACUGCUGAGAAGGGAUACGUCUGGCUCGCAUCAGGAUAUCGAUACAGUGCAGCAUGAGGACAUGAGGAUCACCCAUGUGUG | – | – | 104 nM | 68.8 nM
AGAUUUAAUACAGGAUAUGUUAGUAUACAGUUGAUUGGUUAUUACAUUAUGACAGAAGGGUAGAACAUGAGGAUCACCCAUGUA | – | – | 241 nM | 115 nM
GAUCCACAUGAGGAUCACCCAUGUGAGGAUAUGAUACUAUGUACUUCGGUACAUAGUAUCAGAAGGCACGGGUC | 84.1 nM | 206 nM | – | –
CUAUUUAGUGCCUCAUGUACAUGAGGAUCACCCAUGUUAACUUAGGAUAUAUUUAUAUUGUUAGAGUAGAAGGAAGUACUAUUU | 26.3 nM | 21.5 nM | – | –
UCACAGGGAGGAUAUACAUGAGGAUCACCCAUGUGAAUCUUCGACCUGCAGGUACUUUGUAGAAGGCCCAGUGG | 107 nM | 123 nM | – | –
UGACGGAGCUGAGGAUAUAACAUGAGGAUCACCCAUGUAAGUCUCCAGGAAACUGGAGACAAAUGUUAGAAGGCAGCUCCGUCA | 39.4 nM | 50.7 nM | – | –
AAAUCAGUAGGAUAUACGAUUUUGUACUAGACAGAGGAACCACAUGAGGAUCACCCAUGUAGAAGGACUAGAUA | 16.4 nM | 13.9 nM | – | –
AAAAAGGCAGGAUAUACAAAAAAAUUUUUAAAAAAAAAAAAACAUGAGGAUCACCCAUGUAGAAGGGCCAAAAA | 54.2 nM | 51.7 nM | – | –
UUAGCAACAUGAGGAUCACCCAUGUAGGAUAUCGCUAUUGUAAUCAUGAAACAUGAUUACAAUAGCGAGAAGGACAUAUGCUAC | 11.2 nM | 12.1 nM | – | –
CUCCUGCAAGGAUAUACAUAGUGACGUCUGUUUAAUCUUAAACAUGAGGAUCACCCAUGUAGAAGGUGCGUCAC | 16.7 nM | 18.1 nM | – | –
UUACUCAUGUAAGGAUAUGCAGCCGUUUCGGCUGCAGAAGGUACUAUAAUACAUGAGGAUCACCCAUGUCUAUACAAUAAAGAC | – | – | 62.9 nM | 26 nM
GGUGCGUAUGUGAGGAUAUGCUGGUCCUUGGAUCGGCAGAAGGCACAUGAGGAUCACCCAUGUGGUGUCGUACU | 300 nM | 25.5 nM | – | –
AAUCUGUCGGUAGGAUAUCAGUUUGGAGAGCCGACAUGAGGAUCACCCAUGUACAGAAUCAAGGGUGAGAAGGACCGGGUAGUU | – | – | 90.7 nM | 78.6 nM
UGUGCCUCGAGAGGAUAUAUACAUGAGGAUCACCCAUGUAACGAGGUGGAAACACCUCGAAAUGUAUAGAAGGCUCGAGGCACA | 27.7 nM | 49.6 nM | – | –
GUCGUGUGAGGAUAUGGAUAGAAGAAGUGAAAGUAAGCGACCUAGAAGGCACAUGAGGAUCACCCAUGUAUGUG | 45.3 nM | 75.6 nM | – | –

Sequence | apparent Kd [1] | apparent Kd [2] | apparent Kd [3] | apparent Kd [4]
UUAUGGAUUACAGGAUAUGUUAGUUUUAAGUGUAUUGGUUAUUACUUAAUUACAGAAGGGUAUUACAUGAGGAUCACCCAUGUA | – | – | 16.4 nM | 11.8 nM
AGCUACGUUUCGUAGCAGCUAGGUGAGGAUAUUAAAAUUUUCACAUGAGGAUCACCCAUGUAUGUGAAGAAGGCGCCUAGAAAG | – | – | 53.7 nM | 7.76 nM
UUGGACGUCGUAGGAUAUGUAGGAUAUUCCUACAUGAGGAUCACCCAUGUUGAGAUGGAAGAAGGACAGAAGGACGAUGUCCAU | – | – | 25.3 nM | 4.05 nM
UUUUUCUCAGGAUAUACAUGAGGAUCACCCAUGUAUAUUAGGAAUAAUACAUGGGAAUGUAGAAGGGAGCUCAU | 128 nM | 98.4 nM | – | –
GUAGCAUACCGAGGAUAUUCAUGGAAUAAAUAAACAUGAGGAUCACCCAUGUGGCGAAAGCCUAGGGAGAAGGCGGAAUGCUAC | – | – | 269 nM | 446 nM
ACUUUACGAGGAUAUACUGUCGGGCCUCGGGCAUACAUGCGACAUGAGGAUCACCCAUGUAGAAGGCGUUUACU | 29.5 nM | 92 nM | – | –
ACAUGAGACUUAGGAUAUGUUGUACCUACAUGUGACAUGAGGAUCACCCAUGUGGUAAGUAUGACACAGAAGGAAGAGAUAUGU | – | – | 21.4 nM | 19.9 nM
UGUCGGAGCCGAGGAUAUUACAUGAGGAUCACCCAUGUAUGAACCAAUAGCUGGAAACAGCAAUGUAAGAAGGCUGCUCCGACA | 5.08 nM | 15.7 nM | – | –
GGUGGCGCCUAGAAGGCCGGCCAAGAAGGAGCCGGAGGAUAUAGGCCUACAUGAGGAUCACCCAUGUGGCUUAGUCAUAUGGUU | 22.4 nM | 120 nM | – | –
CCUCAGUAAGGAUAUCAGCUUAAGGAGGUGGUAAAGAGAGCUGAGAAGGUACAUGAGGAUCACCCAUGUUAAAA | 91.1 nM | 227 nM | – | –
GUCAGCUCGUGAGGAUAUACAACACUGCUUUGGCAGUGUAUUAAGAUCACAUGAGGAUCACCCAUGUAGAAGGCACGAGCUGAU | 13.2 nM | 228 nM | – | –
CUUAAAGACGAGAAGGCUGAUUUGACAUGAGCGUCAGCCGUGUAACAUGAGGAUCACCCAUGUGCGGAGGAUAUUGAUCUUGAG | – | – | 12.3 nM | 13.9 nM
GUCGGGUGGGUAGGAUAUGGCUAUGUCUCAUUGCUAGAAGGACCAACUGCUACAUGAGGAUCACCCAUGUCGUAGUGCACCCGG | – | – | 149 nM | 27.5 nM
CUGUUAUAGAUCCAUUUUUUCAACAUGAGGAUCACCCAUGUGCAGGAUAUCGUGAUUAUUUUCAUCGAGAAGGGCAUAAUCACG | 46.6 nM | 51 nM | – | –
AUAUGAUAGAUAGGAUAUACAUUGGAUUUAUAAGUAGAAGGAUCAAGUGGGAAUUAUACAUGAGGAUCACCCAUGUUUUUGGAU | – | – | 63.9 nM | 43.9 nM
UCCUAGCUAGGAUAUACCCAGGGUUUGUUCUCUAACAAAACACAUGAGGAUCACCCAUGUAGAAGGAGCCGGGA | 76.9 nM | 70.8 nM | – | –
AUACCUUAUGAGAAGGCGGUCAUGAAACAUGAUCGAGGAUAUCAUGUAAACAUGAGGAUCACCCAUGUAUGGGUAUUAUGGUAC | – | – | 38.2 nM | 10.2 nM
UCAGGCUUCGAGAAGGACAUGAGGAUCACCCAUGUGCGUGUGAAGCAGCCGUGAGGCUGCAUCAUGUAGGAUAUCGGAGUCUGA | 75.6 nM | 459 nM | – | –
GAAAACUGAGGAUAUACAUGAGGAUCACCCAUGUAGGUACGGCUUCUACAUUCGUCAUGUAGAAGGCAGUAUAA | 18.1 nM | 15.7 nM | – | –

Sequence | apparent Kd [1] | apparent Kd [2] | apparent Kd [3] | apparent Kd [4]
AGUAACAGAGGAUAUACUAUUUUAUGUAUUUAUUAUUUUGAACAUGAGGAUCACCCAUGUAGAAGGCUGAAUAA | 27.1 nM | 22 nM | – | –
GUUAUUUAUGUAGGAUAUGCGAGGCGAGCCUAAGCAGAAGGACAUGAGGAUCACCCAUGUAUUGCGGUCUGCGUUCAGAUCGCU | 32.4 nM | 150 nM | – | –
GCCUGCUGGCGAGGAUAUUCUGUGCGGUUCCGGCUCGUGUCUGUUACAUGAGGAUCACCCAUGUGGGAGAAGGUGUCUGCGGCC | 7.66 nM | 8.34 nM | – | –
GCCUAACAUGAGGAUCACCCAUGUCGUGGGUUGUUAGGAUAUGGACCGCAAAACGCGGUACCAGAAGGAAUAGAAA | – | – | 555 nM | 297 nM
UAUAUACAUGAGGAUCACCCAUGUAAGGAUAUGCUUUAUUAUUAUUAUUAUUAUUAUUGCAGAAGGUACAAUAU | 32 nM | 29.8 nM | – | –
AGUCGGCAUGAGAAGGGUUACAUGAGGAUCACCCAUGUGAUCAAAUCGUUAACAGGAUAUCAGGCGUCGGGCUUUACCCGGAGG | 19.5 nM | 125 nM | – | –
UAUGGUUAAGUCAGGAUAUACGUGCAGUUUUCUGAGUAGAAGGGACAUGAGGAUCACCCAUGUAUGGUAGUGUU | 72.2 nM | 73.6 nM | – | –
GCCUUAUCCGUCAGGAUAUACAGUUGUUAGUUGUUGUAGAAGGGACAUGAGGAUCACCCAUGUACAUUACAUUG | 21.2 nM | 22.6 nM | – | –
UAAUCGUUGCAGAAGGUUAUUAUUAUAACGUGACACUUAACAUGAGGAUCACCCAUGUUUUUGAUGAAGGAUAUGCAACGGUAG | 8.04 nM | 7.71 nM | – | –
UUGUACAUAGGAUAUAGUUGUUUGUACAUGAGGAUCACCCAUGUUAUGUAUCUUUUGCUUCUAGAAGGAUGUUCUU | 38.7 nM | 27.7 nM | – | –
GUAAAGUGAGGAUAUGGUAAAUUAAUUAUUAAUUAAUUAAUCCAGAAGGCACAUGAGGAUCACCCAUGUAAUUG | – | 39.1 nM | – | –
UGCAGACGAGGAUAUGAUCAAUAAUACAUGAGGAUCACCCAUGUAAUACUGAUCCAUGGAUCAGAAGGCGUCUGCA | 16.7 nM | 22.9 nM | – | –
UUGGACGUCGUAGAAUAUGUAGGAUAUUCCUACAUGAGGAUCACCCAUGUUGACAUGGAAGAAGGACAGAAGGACGAUGUCCAU | – | – | 188 nM | 7.02 nM
CGAGACCUCACAGGAUAUGCUGGACUUUGUCCAGCAGAAGGGUGAAAACAUGAGGAUCACCCAUGUAUGGUCUCCAAAUUUAAG | – | – | 195 nM | 13.2 nM
CAGGAUAGAGGAUAUACAUAGAUACAGAUUCAUAUAAUCCUACAUGAGGAUCACCCAUGUAGAAGGCUAUCCUG | 15 nM | 46.4 nM | – | –
UAUAUAUAGUAAGGAUAUGUAUUAAUUUUAUAAACAGAAGGUACUGACAUGAGGAUCACCCAUGUUUUAGUGUGGGCAUGUAGA | 102 nM | 169 nM | – | –
GGUGGACAUGAGGAUCACCCAUGUGAGGAUAUCGGCUAUCUUGUCGCUGUCGGUUGCUCGAGAAGGCACAUUGU | 78.8 nM | 128 nM | – | –
UUUAAUAUUAUAGGAUAUGGAUACGAUACGUAUCCAGAAGGGUGAUUAAACUAUAAUCUAUACAUGAGGAUCACCCAUGUUUAU | – | – | 212 nM | 44.7 nM
